Reference: ChEMBL document CHEMBL1142436, “Design and synthesis of 4-substituted indolo[3,2-e][1,2,3]triazolo[1,5-a]pyrimidine derivatives with antitumor activity” (2008)

Key:
Assay type in all cases: functional
SK-MEL-2 = assay: Growth inhibition of human SK-MEL2 cells after 48 hrs; conditions: SK-MEL-2, 48 h; for TGI: read-out: pTGI (converted)
Summary of the method: (§1)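 NCI ~60-line screen. Cells were grown in RPMI 1640 with 5% FBS and 2 mM L-glutamine and plated at 5000–40000 cells/well. After a 24 h preincubation, five drug concentrations from DMSO stocks were added for 48 h at 37 °C. Cells were TCA-fixed, stained with SRB and read at 515 nm. GI50 was taken from time-zero and control absorbances and reported as pGI50.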

OVCAR-4 = assay: Growth inhibition of human OVCAR4 cells after 48 hrs; conditions: OVCAR-4, 48 h; for TGI: read-out: pTGI (converted); summary of the method: as §1
NCI-H460 = assay: Growth inhibition of human NCI-H460 cells after 48 hrs; conditions: NCI-H460, 48 h; for TGI: read-out: pTGI (converted); summary of the method: as §1
786-0 = assay: Growth inhibition of human 786-0 cells after 48 hrs; conditions: 786-0, 48 h; for TGI: read-out: pTGI (converted); summary of the method: as §1
T47D = assay: Growth inhibition of human T47D cells after 48 hrs; conditions: for TGI: read-out: pTGI (converted)
Summary of the method: (§2)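 NCI 60-line screen: cells in RPMI 1640 with 5% FBS and 2 mM L-glutamine, plated at 5000–40000 cells/well, grown 24 h (37 °C, 5% CO₂), then exposed to five 10-fold or ½-log dilutions (DMSO stock) for 48 h. Fixed with TCA (final 10% for adherent cells, 16% for suspension cells), then SRB stained with absorbance at 515 nm. GI50 from percentage growth relative to time-zero and control wells.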

HOP-62 = assay: Growth inhibition of human HOP62 cells after 48 hrs; conditions: HOP-62, 48 h; for TGI: read-out: pTGI (converted); summary of the method: as §1
PC-3 = assay: Growth inhibition of human PC3 cells after 48 hrs; conditions: PC-3, 48 h; for TGI: read-out: pTGI (converted); summary of the method: as §1
NCI/ADR-RES = assay: Growth inhibition of human NCI/ADR-RES cells after 48 hrs; conditions: for TGI: read-out: pTGI (converted); summary of the method: as §1
A549 = assay: Growth inhibition of human A549 cells after 48 hrs; conditions: A549, 48 h; for TGI: read-out: pTGI (converted); summary of the method: as §1
UO-31 = assay: Growth inhibition of human UO31 cells after 48 hrs; conditions: UO-31, 48 h; for TGI: read-out: pTGI (converted); summary of the method: as §2
K562 = assay: Growth inhibition of human K562 cells after 48 hrs; conditions: K562, 48 h; for TGI: read-out: pTGI (converted); summary of the method: as §1
SK-OV-3 = assay: Growth inhibition of human SKOV3 cells after 48 hrs; conditions: SK-OV-3, 48 h; for TGI: read-out: pTGI (converted); summary of the method: as §2
SK-MEL-28 = assay: Growth inhibition of human SK-MEL28 cells after 48 hrs; conditions: SK-MEL-28, 48 h; for TGI: read-out: pTGI (converted); summary of the method: as §1
COLO 205 = assay: Growth inhibition of human COLO205 cells after 48 hrs; conditions: COLO 205, 48 h; for TGI: read-out: pTGI (converted); summary of the method: as §1
HCT-15 = assay: Growth inhibition of human HCT15 cells after 48 hrs; conditions: HCT-15, 48 h; for TGI: read-out: pTGI; summary of the method: as §1
SW-620 = assay: Growth inhibition of human SW620 cells after 48 hrs; conditions: SW-620, 48 h; for TGI: read-out: pTGI (converted); summary of the method: as §2
OVCAR-3 = assay: Growth inhibition of human OVCAR-3 cells after 48 hrs; conditions: OVCAR-3, 48 h; for TGI: read-out: pTGI (converted); summary of the method: as §1
SNB-75 = assay: Growth inhibition of human SNB75 cells after 48 hrs; conditions: SNB-75, 48 h; for TGI: read-out: pTGI (converted); summary of the method: as §2
SN12C = assay: Growth inhibition of human SN12C cells after 48 hrs; conditions: for TGI: read-out: pTGI (converted); summary of the method: as §2
ACHN = assay: Growth inhibition of human ACHN cells after 48 hrs; conditions: for TGI: read-out: pTGI (converted); summary of the method: as §1
HCC 2998 = assay: Growth inhibition of human HCC2998 cells after 48 hrs; conditions: HCC 2998, 48 h; for TGI: read-out: pTGI (converted); summary of the method: as §1
[1] = Growth inhibition of human HS578T cells after 48 hrs; conditions: Hs-578T; for TGI: read-out: pTGI (converted); summary of the method: as §1
SR = assay: Growth inhibition of human SR cells after 48 hrs; summary of the method: as §2
MDA-MB-435 = assay: Growth inhibition of human MDA-MB435 cells after 48 hrs; conditions: MDA-MB-435, 48 h; summary of the method: as §1
[2] = read-out: Log LC50 (the source's name) (converted)

SMILES: CCCCN(CCCC)CCCn1c(=O)c2c3ccccc3n(C)c2n2nnc(-c3ccccc3)c12
- GI50 (SK-MEL-2): > 100 µM
- TGI (SK-MEL-2): > 100 µM
- GI50 (OVCAR-4): 17.4 µM
- TGI (OVCAR-4): 83.2 µM
- GI50 (NCI-H460): 40.7 µM
- TGI (NCI-H460): > 100 µM
- GI50 (786-0): 38.9 µM
- TGI (786-0): > 100 µM
- GI50 (T47D): 55 µM
- TGI (T47D): > 100 µM
- GI50 (HOP-62): 30.9 µM
- TGI (HOP-62): > 100 µM
- GI50 (PC-3): 18.2 µM
- TGI (PC-3): 47.9 µM
- GI50 (NCI/ADR-RES): 14.1 µM
- TGI (NCI/ADR-RES): 67.6 µM
- GI50 (A549): 43.7 µM
- TGI (A549): > 100 µM
- GI50 (UO-31): 6.03 µM
- TGI (UO-31): 46.8 µM
- GI50 (K562): 13.8 µM
- TGI (K562): > 100 µM
- GI50 (SK-OV-3): 30.2 µM
- TGI (SK-OV-3): 30.2 µM
- GI50 (SK-MEL-28): > 100 µM
- TGI (SK-MEL-28): > 100 µM
- GI50 (COLO 205): 5.01 µM
- TGI (COLO 205): 63.1 µM
- GI50 (HCT-15): 20.9 µM
- TGI (HCT-15): > 100 µM
- GI50 (SW-620): 26.3 µM
- TGI (SW-620): > 100 µM
- GI50 (OVCAR-3): 49 µM
- TGI (OVCAR-3): > 100 µM
- GI50 (SNB-75): 15.1 µM
- TGI (SNB-75): 56.2 µM
- GI50 (SN12C): 19.5 µM
- TGI (SN12C): 95.5 µM
- GI50 (ACHN): 34.7 µM
- TGI (ACHN): > 100 µM
- GI50 (HCC 2998): 20.4 µM
- TGI (HCC 2998): > 100 µM
- GI50 [1]: 38.9 µM
- TGI [1]: > 100 µM

SMILES: Cn1c2ccccc2c2c(=O)n(CCCC(=O)NCCc3c[nH]cn3)c3c(-c4ccccc4)nnn3c21
- GI50 (SK-MEL-2): 10.2 µM
- LC50 (SK-MEL-2): 42.7 µM
- TGI (SK-MEL-2): 20.9 µM
- GI50 (OVCAR-4): 10.2 µM
- LC50 (OVCAR-4): 41.7 µM
- TGI (OVCAR-4): 20.4 µM
- GI50 (NCI-H460): 11 µM
- LC50 (NCI-H460): > 50.1 µM
- TGI (NCI-H460): 24.5 µM
- GI50 (786-0): 2.19 µM
- LC50 (786-0): 26.9 µM
- TGI (786-0): 8.13 µM
- GI50 (T47D): 10.5 µM
- CC50 (T47D; [2]): > 50.1 µM
- TGI (T47D): 25.1 µM
- GI50 (HOP-62): 7.59 µM
- LC50 (HOP-62): 37.2 µM
- TGI (HOP-62): 17 µM
- GI50 (PC-3): 8.91 µM
- LC50 (PC-3): 44.7 µM
- TGI (PC-3): 20 µM
- GI50 (NCI/ADR-RES): > 50.1 µM
- LC50 (concentration killing 50% of cells) (NCI/ADR-RES): > 50.1 µM
- TGI (NCI/ADR-RES): > 50.1 µM
- GI50 (A549): 12.9 µM
- CC50 (A549; [2]): 45.7 µM
- TGI (A549): 24 µM
- GI50 (UO-31): 7.41 µM
- LC50 (UO-31): 29.5 µM
- TGI (UO-31): 14.8 µM
- GI50 (K562): 8.91 µM
- LC50 (K562): > 50.1 µM
- TGI (K562): 26.9 µM
- GI50 (SK-OV-3): 10.2 µM
- LC50 (SK-OV-3): 33.9 µM
- TGI (SK-OV-3): 18.6 µM
- GI50 (SR): 4.07 µM
- LC50 (SR): > 50.1 µM
- TGI (SR; read-out: pTGI (converted)): > 50.1 µM
- GI50 (SK-MEL-28): 8.91 µM
- LC50 (SK-MEL-28): 32.4 µM
- TGI (SK-MEL-28): 17 µM
- GI50 (COLO 205): 8.51 µM
- LC50 (COLO 205): 44.7 µM
- TGI (COLO 205): 19.5 µM
- GI50 (HCT-15): 14.5 µM
- LC50 (HCT-15): > 50.1 µM
- TGI (HCT-15): 43.7 µM
- GI50 (SW-620): 12.9 µM
- LC50 (lethal concentration, 50% cell kill) (SW-620): > 50.1 µM
- TGI (SW-620): 30.2 µM
- GI50 (OVCAR-3): 8.32 µM
- LC50 (OVCAR-3): 31.6 µM
- TGI (OVCAR-3): 16.2 µM
- GI50 (SNB-75): 10.5 µM
- LC50 (SNB-75): 33.1 µM
- TGI (SNB-75): 18.6 µM
- GI50 (MDA-MB-435): 10.2 µM
- LC50 (MDA-MB-435): 39.8 µM
- TGI (MDA-MB-435; read-out: pTGI (converted)): 20 µM
- GI50 (SN12C): 8.71 µM
- LC50 (SN12C): 39.8 µM
- TGI (SN12C): 18.6 µM
- GI50 (ACHN): 9.77 µM
- LC50 (ACHN): 33.1 µM
- TGI (ACHN): 17.8 µM
- GI50 (HCC 2998): 9.55 µM
- LC50 (HCC 2998): 40.7 µM
- TGI (HCC 2998): 20 µM
- GI50 [1]: 10.5 µM
- LC50 (50% lethal concentration) [1]: 49 µM
- TGI [1]: 22.4 µM
